Measurements from different studies.
Compare with care: the assays were run in different laboratories.
Target: Dual specificity mitogen-activated protein kinase kinase 3 (MAP2K3, Homo sapiens, UniProt P46734)
One construct used (P46734 1-347): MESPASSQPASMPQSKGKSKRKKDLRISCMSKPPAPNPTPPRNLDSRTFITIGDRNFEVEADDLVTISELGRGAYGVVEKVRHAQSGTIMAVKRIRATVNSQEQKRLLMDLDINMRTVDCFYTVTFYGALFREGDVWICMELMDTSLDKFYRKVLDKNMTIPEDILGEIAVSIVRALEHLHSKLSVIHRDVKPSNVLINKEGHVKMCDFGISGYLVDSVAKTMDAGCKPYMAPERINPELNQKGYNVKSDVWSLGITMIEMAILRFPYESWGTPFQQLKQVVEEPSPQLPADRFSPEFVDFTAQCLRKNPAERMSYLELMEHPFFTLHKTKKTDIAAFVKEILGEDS

Compound	read-out	action	method	concentration	measurement	value
Cc1ccc(C(=O)Nc2ccc(CN3CCN(C)CC3)c(C(F)(F)F)c2)cc1C#Cc1cnc2cccnn12	enzyme activity	inhibitor	–	23.5 nM	remaining activity	94%
Nc1ncnc2occ(-c3ccc(NC(=O)Nc4cc(C(F)(F)F)ccc4F)cc3)c12	cell-free assay	inhibitor	–	20 µM	remaining signal	11%
C[C@@H]1CCN(c2nccc(-c3cnn4ncccc34)n2)C1	binding	–	–	1 µM	remaining binding	69%
Cc1ccc(C(=O)NCc2ccsc2)cc1C#Cc1cn(C(C)C)c2ncnc(N)c12	enzyme activity	inhibitor	–	1 µM	activity vs control	77%
CC(=O)C1=C(C)N(c2cccc(C(F)(F)F)c2)C(=O)N[C@@H]1c1ccc(C#N)nc1	cell-free assay	–	competition with immobilised ligand	1 µM	remaining binding	95.2%
CC/C(=N\NC(=O)NCc1cccc(O)c1)c1ccc(O)c(C)c1O	enzyme activity	inhibitor	–	0.1 µM	inhibition	-2.5%
O=C(Nc1cnn(-c2csc(C(=O)NC3COC3)c2)c1)Nc1c(F)cccc1Cl	enzyme activity	inhibitor	–	5 µM	remaining activity	111%
Cc1c(NC(=O)c2cc(C(N)=O)nc3cc(F)ccc23)c(C(F)(F)F)nn1Cc1ccc(C(C)(C)C)cc1	cell-free assay	–	competition with immobilised ligand	1 µM	remaining binding	90%
CN1CC(Oc2cnc(C#N)cc2-c2ccn3nc(NC(=O)C4CC4)cc3c2)C1	enzyme activity	inhibitor	–	1 µM	inhibition	-8%
Cc1sc(C(=O)NC2COC2)cc1-n1cc(NC(=O)Nc2c(F)cccc2Cl)cn1	enzyme activity	inhibitor	–	10 µM	remaining activity	88.8%
